# Data from ChEMBL document CHEMBL3272120, “2,5,5-Trimethylthiazolidine-4-carboxylic acid, a D(-)-penicillamine-directed pseudometabolite of ethanol. Detoxication mechanism for acetaldehyde” (1978).
# Active and inactive are the calls of the source. No cut-off for these calls is given here.
# Key:
# Rattus norvegicus [1] = experiment: Detoxification of acetaldehyde in aldehyde dehydrogenase inhibitor disuifiram/ethanol-treated rat assessed as reduction of blood acetaldehyde level at 8 mmol/kg, ip administered 1 hr prior to ethanol treatment measured after 1 hr by head space gas chromatographic analysis
# Rattus norvegicus [2] = experiment: (§1) Detoxification of acetaldehyde in aldehyde dehydrogenase inhibitor disuifiram/ethanol-1-[14C]-treated Sprague-Dawley rat assessed as [14C]-3-acetyl-2-methylthiazolidine-4-carboxylic acid excretion in urine by measuring administered dose of ethanol-1-[14C] at 8.3 mmol/kg, ip administered 1 hr prior to 65 mmol/kg ethanol-1-[14C] treatment measured for 24 hrs by inverse isotope dilution method in presence of Ac2O relative to control; type: functional; set-up: scale not given: the % may be the effect or the level left
# Outline: (§2)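 Male Sprague-Dawley rats (190–280 g), given the test agent 1 h before ethanol-1-14C (65 mmol/kg, 200 mg/mL in isotonic saline, 0.8–1.4 μCi/rat), or at the same time as it for the simultaneous-dosing lines. Held in metabolism cages for 24 h. Urine plus washings were filtered and 400 mg unlabeled carrier added. The mix was acetylated with Ac2O, purified by preparative TLC and recrystallized from EtOAc to constant specific activity. Radioactivity was then scintillation counted.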
# Rattus norvegicus [3] = experiment: as §1, with “ethanol-1-[14C]-treated” for “aldehyde dehydrogenase inhibitor disuifiram/ethanol-1-[14C]-treated”, “acid” for “acid excretion”, “10” for “8.3”; type: functional
# Outline: as §2
# Rattus norvegicus [4] = experiment: as §1, with “ethanol-1-[14C]-treated” for “aldehyde dehydrogenase inhibitor disuifiram/ethanol-1-[14C]-treated”, “7.4” for “8.3”, “po” for “ip”; type: functional
# Outline: as §2
# Rattus norvegicus [5] = experiment: (§3) Detoxification of acetaldehyde in ethanol-1-[14C]-treated Sprague-Dawley rat assessed as [14C]-3-acetyl-2,5,5-trimethylthiazolidine-4-carboxylic acid excretion in urine by measuring administered dose of ethanol-1-[14C] at 8 mmol/kg, po administered with 65 mmol/kg ethanol-1-[14C] measured for 24 hrs by inverse isotope dilution method in presence of Ac2O relative to control; type: functional
# Outline: as §2
# Rattus norvegicus [6] = experiment: as §3, with “8.1” for “8”; type: functional
# Outline: as §2
# Rattus norvegicus [7] = experiment: (§4) Detoxification of acetaldehyde in ethanol-1-[14C]-treated Sprague-Dawley rat assessed as [14C]-3-acetyl-2,5,5-trimethylthiazolidine-4-carboxylic acid excretion in urine by measuring administered dose of ethanol-1-[14C] at 8.1 mmol/kg, po administered 1 hr prior to 65 mmol/kg ethanol-1-[14C] treatment measured for 24 hrs by inverse isotope dilution method in presence of Ac2O relative to control; type: functional
# Outline: as §2
# Rattus norvegicus [8] = experiment: as §4, with “aldehyde dehydrogenase inhibitor disuifiram/ethanol-1-[14C]-treated” for “ethanol-1-[14C]-treated”; type: functional; set-up: scale not given: the % may be the effect or the level left
# Outline: as §2
# Rattus norvegicus [9] = experiment: as §4, with “ip” for “po”; type: functional
# Outline: as §2
# Rattus norvegicus [10] = experiment: as §1, with “pargyline/ethanol-1-[14C]-treated” for “disuifiram/ethanol-1-[14C]-treated”, “[14C]-3-acetyl-2,5,5-trimethylthiazolidine-4-carboxylic” for “[14C]-3-acetyl-2-methylthiazolidine-4-carboxylic”, “8.1” for “8.3”; type: functional; set-up: scale not given: the % may be the effect or the level left
# Outline: as §2
# Rattus norvegicus [11] = experiment: as §1, with “[14C]-3-acetyl-2,5,5-trimethylthiazolidine-4-carboxylic” for “[14C]-3-acetyl-2-methylthiazolidine-4-carboxylic”, “2” for “8.3”, “first dose at 0.25 hrs” for “1 hr”, “43.5” for “65”, “treatment followed by 4 doses of compound at 0.75 hrs, 3 hrs, 5 hrs, 7 hrs” for “treatment”; type: functional; set-up: scale not given: the % may be the effect or the level left
# Rattus norvegicus [12] = experiment: as §1, with “pyrogallol/ethanol-1-[14C]-treated” for “disuifiram/ethanol-1-[14C]-treated”, “[14C]-3-acetyl-2,5,5-trimethylthiazolidine-4-carboxylic” for “[14C]-3-acetyl-2-methylthiazolidine-4-carboxylic”, “8.1” for “8.3”; type: functional; set-up: scale not given: the % may be the effect or the level left
# Outline: as §2
smiles,measurement,setting,value
NC(CCS)C(=O)O (racemic),Activity,Rattus norvegicus [1],inactive
NC(CCSSCCC(N)C(=O)O)C(=O)O (racemic),Activity,Rattus norvegicus [1],inactive
NC1CCSC1=O (racemic),Activity,Rattus norvegicus [1],inactive
N[C@@H](CS)C(=O)O (stereo in doubt),Activity,Rattus norvegicus [1],inactive
N[C@@H](CS)C(=O)O (stereo in doubt; 2),Activity,Rattus norvegicus [1],inactive
N[C@@H](CS)C(=O)O (stereo in doubt; 2) [CYSTEINE],Activity,Rattus norvegicus [2],0%
same,Activity,Rattus norvegicus [3],0%
CC(=O)N[C@@H](CS)C(=O)O [ACETYLCYSTEINE],Activity,Rattus norvegicus [1],inactive
same,Activity,Rattus norvegicus [4],0%
CC(=O)NC(C(=O)O)C(C)(C)S (centres undefined) [N-ACETYL PENICILLAMINE],Activity,Rattus norvegicus [1],inactive
same,Activity,Rattus norvegicus [5],0%
CC(C)(S)[C@@H](N)C(=O)O [PENICILLAMINE],Activity,Rattus norvegicus [1],Active
same,Activity,Rattus norvegicus [6],0.4%
same,Activity,Rattus norvegicus [7],1.2%
same,Activity,Rattus norvegicus [8],2.7%
same,Activity,Rattus norvegicus [9],0.5%
same,Activity,Rattus norvegicus [10],3.3%
same,Activity,Rattus norvegicus [11],7.6%
same,Activity,Rattus norvegicus [12],1.1%
